What was measured:
[1] = test system: OVCAR-5; test: Cytotoxicity against human OVCAR5 cells assessed as cell growth at 0.005 uM by SRB assay; assay type: functional; details: read-out: Activity
[2] = test system: SF-539; test: Cytotoxicity against human SF539 cells assessed as cell growth at 5 uM by SRB assay; assay type: functional; details: read-out: Activity
[3] = test system: K562; test: Cytotoxicity against human K562 cells assessed as cell growth inhibition after 72 hrs by MTS assay; assay type: functional, cell-based; details: K562, 72 h
[4] = test system: DU-145; test: Cytotoxicity against human DU145 cells assessed as cell growth at 0.5 uM by SRB assay; assay type: functional; details: read-out: Activity
In short: (§1)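 Measured in the NCI-60 human tumour cell line panel using five-dose testing. Growth was recorded at each dose for each cell line, and a GI50 was derived for each line.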

[5] = test system: MDA-MB-231; test: Cytotoxicity against human MDA-MB-231/ATCC cells assessed as cell growth at 50 uM by SRB assay; assay type: functional; details: read-out: Activity
[6] = test system: MOLT-4; test: Cytotoxicity against human MOLT4 cells assessed as cell growth at 0.05 uM by SRB assay; assay type: functional; details: read-out: Activity
[7] = test system: NCI-H460; test: Cytotoxicity against human NCI-H460 cells assessed as cell growth at 0.005 uM by SRB assay; assay type: functional; details: read-out: Activity
[8] = test system: ACHN; test: Cytotoxicity against human ACHN cells assessed as cell growth at 0.05 uM by SRB assay; assay type: functional; details: read-out: Activity
[9] = test system: SF-295; test: Cytotoxicity against human SF295 cells assessed as cell growth at 5 uM by SRB assay; assay type: functional; details: read-out: Activity
[10] = test system: COLO 205; test: Cytotoxicity against human COLO205 cells by SRB assay; assay type: functional
[11] = test system: RPMI-8226; test: Cytotoxicity against human RPMI8226 cells assessed as cell growth at 0.005 uM by SRB assay; assay type: functional; details: read-out: Activity
[12] = test system: MOLT-4; test: Cytotoxicity against human MOLT4 cells assessed as cell growth at 5 uM by SRB assay; assay type: functional; details: read-out: Activity
[13] = test system: T47D; test: Cytotoxicity against human T47D cells assessed as cell growth at 50 uM by SRB assay; assay type: functional; details: read-out: Activity
[14] = test system: CAKI-1; test: Cytotoxicity against human Caki1 cells by SRB assay; assay type: functional
[15] = test system: HCC 2998; test: Cytotoxicity against human HCC2998 cells assessed as cell growth at 5 uM by SRB assay; assay type: functional; details: read-out: Activity; in short: as §1
[16] = test system: NCI-H23; test: Cytotoxicity against human NCI-H23 cells assessed as cell growth at 0.05 uM by SRB assay; assay type: functional; details: read-out: Activity
[17] = test system: NCI-H522; test: Cytotoxicity against human NCI-H522 cells assessed as cell growth at 0.05 uM by SRB assay; assay type: functional; details: read-out: Activity
[18] = test system: MOLT-4; test: Cytotoxicity against human MOLT4 cells by SRB assay; assay type: functional
In short: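 NCI-60 panel screen; 5-dose testing giving GI50 per cell line, plus a single 10 µM one-dose test. Method details not given beyond the NCI screen.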

[19] = test system: OVCAR-3; test: Cytotoxicity against human OVCAR3 cells assessed as cell growth at 0.5 uM by SRB assay; assay type: functional; details: read-out: Activity
[20] = test system: NCI-H460; test: Cytotoxicity against human NCI-H460 cells assessed as cell growth at 5 uM by SRB assay; assay type: functional; details: read-out: Activity
[21] = test system: SK-OV-3; test: Cytotoxicity against human SKOV3 cells assessed as cell growth at 0.005 uM by SRB assay; assay type: functional; details: read-out: Activity
[22] = test system: U-251; test: Cytotoxicity against human U251 cells assessed as cell growth at 0.05 uM by SRB assay; assay type: functional; details: read-out: Activity
[23] = test system: BT-549; test: Cytotoxicity against human BT549 cells assessed as cell growth at 0.005 uM by SRB assay; assay type: functional; details: read-out: Activity
[24] = test system: TK-10; test: Cytotoxicity against human TK10 cells assessed as cell growth at 0.5 uM by SRB assay; assay type: functional; details: read-out: Activity
[25] = test system: IGROV-1; test: Cytotoxicity against human IGROV1 cells assessed as cell growth at 50 uM by SRB assay; assay type: functional; details: read-out: Activity
[26] = test system: ACHN; test: Cytotoxicity against human ACHN cells by SRB assay; assay type: functional
[27] = test system: HCT-116; test: Cytotoxicity against human HCT116 cells by SRB assay; assay type: functional; in short: as §1
[28] = test system: SNB-75; test: Cytotoxicity against human SNB75 cells assessed as cell growth at 0.5 uM by SRB assay; assay type: functional; details: read-out: Activity
[29] = test system: MDA-MB-468; test: Cytotoxicity against human MDA-MB-468 cells assessed as cell growth at 5 uM by SRB assay; assay type: functional; details: read-out: Activity
[30] = test system: OVCAR-8; test: Cytotoxicity against human OVCAR8 cells assessed as cell growth at 0.05 uM by SRB assay; assay type: functional; details: read-out: Activity
[31] = Cytotoxicity against human Hs578T cells assessed as cell growth at 5 uM by SRB assay; assay type: functional; details: Hs-578T, read-out: Activity; in short: as §1
[32] = test system: UACC-257; test: Cytotoxicity against human UACC257 cells assessed as cell growth at 0.5 uM by SRB assay; assay type: functional; details: read-out: Activity
[33] = test system: SK-MEL-5; test: Cytotoxicity against human SK-MEL-5 cells assessed as cell growth at 50 uM by SRB assay; assay type: functional; details: read-out: Activity
[34] = test system: SNB-75; test: Cytotoxicity against human SNB75 cells assessed as cell growth at 5 uM by SRB assay; assay type: functional; details: read-out: Activity
[35] = test system: U-251; test: Cytotoxicity against human U251 cells assessed as cell growth at 50 uM by SRB assay; assay type: functional; details: read-out: Activity
[36] = test system: DU-145; test: Cytotoxicity against human DU145 cells assessed as cell growth at 50 uM by SRB assay; assay type: functional; details: read-out: Activity; in short: as §1
[37] = test system: OVCAR-5; test: Cytotoxicity against human OVCAR5 cells assessed as cell growth at 0.5 uM by SRB assay; assay type: functional; details: read-out: Activity
[38] = test system: SNB-19; test: Cytotoxicity against human SNB19 cells assessed as cell growth at 0.05 uM by SRB assay; assay type: functional; details: read-out: Activity
[39] = test system: SK-MEL-2; test: Cytotoxicity against human SK-MEL-2 cells assessed as cell growth at 0.05 uM by SRB assay; assay type: functional; details: read-out: Activity
[40] = test system: SW-620; test: Cytotoxicity against human SW620 cells assessed as cell growth at 0.05 uM by SRB assay; assay type: functional; details: read-out: Activity
[41] = test system: SNB-75; test: Cytotoxicity against human SNB75 cells assessed as cell growth at 0.005 uM by SRB assay; assay type: functional; details: read-out: Activity
[42] = test system: SK-MEL-28; test: Cytotoxicity against human SK-MEL-28 cells assessed as cell growth at 50 uM by SRB assay; assay type: functional; details: read-out: Activity
[43] = test system: MDA-MB-468; test: Cytotoxicity against human MDA-MB-468 cells assessed as cell growth at 0.05 uM by SRB assay; assay type: functional; details: read-out: Activity
[44] = test system: M14; test: Cytotoxicity against human M14 cells assessed as cell growth at 0.005 uM by SRB assay; assay type: functional; details: read-out: Activity
[45] = read-out: LC50 (the source's name)
[46] = read-out: pLC50 (the source's name) (converted)

COc1cc([C@@H]2c3cc4c(cc3[C@@H](NC(=O)CN3CCN(CCCCCCCCCCN5CCN(CC(=O)N[C@@H]6c7cc8c(cc7[C@@H](c7cc(OC)c(O)c(OC)c7)[C@H]7C(=O)OC[C@@H]76)OCO8)CC5)CC3)[C@H]3COC(=O)[C@H]23)OCO4)cc(OC)c1O
growth at 0.005 µM [1]: 95% | growth at 5 µM [2]: -88% | IC50 [3]: 0.044 µM | growth at 0.5 µM [4]: 22% | growth at 50 µM [5]: -54% | growth at 0.05 µM [6]: 67% | growth at 0.005 µM [7]: 91% | growth at 0.05 µM [8]: 88% | growth at 5 µM [9]: 17% | GI50 ([10]; read-out: GI50): 0.906 µM | CC50 [10, 45]: > 50 µM | TGI ([10]; read-out: TGI): 3.52 µM | GI50 ([10]; read-out: pGI50 (converted)): 0.912 µM | CC50 [10, 46]: > 50.1 µM | TGI ([10]; read-out: pTGI (converted)): 3.55 µM | growth at 0.005 µM [11]: 89% | growth at 5 µM [12]: -46% | growth at 50 µM [13]: -40% | GI50 ([14]; read-out: GI50): 1.93 µM | CC50 [14, 45]: 21 µM | TGI ([14]; read-out: TGI): 8.37 µM | GI50 ([14]; read-out: pGI50 (converted)): 1.95 µM | CC50 [14, 46]: 20.9 µM | TGI ([14]; read-out: pTGI (converted)): 8.32 µM | growth at 5 µM [15]: 29% | growth at 0.05 µM [16]: 81% | growth at 0.05 µM [17]: 39% | GI50 ([18]; read-out: GI50): 0.185 µM | CC50 [18, 45]: 6.02 µM | TGI ([18]; read-out: TGI): 1.4 µM | GI50 ([18]; read-out: pGI50 (converted)): 0.186 µM | CC50 [18, 46]: 6.03 µM | TGI ([18]; read-out: pTGI (converted)): 1.41 µM | growth at 0.5 µM [19]: 63% | growth at 5 µM [20]: 33% | growth at 0.005 µM [21]: 98% | growth at 0.05 µM [22]: 69% | growth at 0.005 µM [23]: 94% | growth at 0.5 µM [24]: 96% | growth at 50 µM [25]: -41% | GI50 ([26]; read-out: GI50): 0.32 µM | CC50 [26, 45]: 2.95 µM | TGI ([26]; read-out: TGI): 1.11 µM | GI50 ([26]; read-out: pGI50 (converted)): 0.324 µM | CC50 [26, 46]: 2.95 µM | TGI ([26]; read-out: pTGI (converted)): 1.12 µM | GI50 ([27]; read-out: GI50): 1 µM | CC50 [27, 45]: 46.5 µM | TGI ([27]; read-out: TGI): 3.46 µM | GI50 ([27]; read-out: pGI50 (converted)): 1 µM | CC50 [27, 46]: 46.8 µM | TGI ([27]; read-out: pTGI (converted)): 3.47 µM | growth at 0.5 µM [28]: 34% | growth at 5 µM [29]: -29% | growth at 0.05 µM [30]: 92% | growth at 5 µM [31]: 41% | growth at 0.5 µM [32]: 73% | growth at 50 µM [33]: -68% | growth at 5 µM [34]: -12% | growth at 50 µM [35]: -79% | growth at 50 µM [36]: -100% | growth at 0.5 µM [37]: 63% | growth at 0.05 µM [38]: 93% | growth at 0.05 µM [39]: 89% | growth at 0.05 µM [40]: 75% | growth at 0.005 µM [41]: 95% | growth at 50 µM [42]: -83% | growth at 0.05 µM [43]: 99% | growth at 0.005 µM [44]: 94%
